Assays:
Phospholipase D1 = target: T1, Phospholipase D1 (Homo sapiens, UniProt Q13393); assay: Inhibition of PLD1 (unknown origin) expressed in human Calu1 cells by cell-based assay; parameters: species or system Calu-1
T1 sequence (Q13393 whole entry): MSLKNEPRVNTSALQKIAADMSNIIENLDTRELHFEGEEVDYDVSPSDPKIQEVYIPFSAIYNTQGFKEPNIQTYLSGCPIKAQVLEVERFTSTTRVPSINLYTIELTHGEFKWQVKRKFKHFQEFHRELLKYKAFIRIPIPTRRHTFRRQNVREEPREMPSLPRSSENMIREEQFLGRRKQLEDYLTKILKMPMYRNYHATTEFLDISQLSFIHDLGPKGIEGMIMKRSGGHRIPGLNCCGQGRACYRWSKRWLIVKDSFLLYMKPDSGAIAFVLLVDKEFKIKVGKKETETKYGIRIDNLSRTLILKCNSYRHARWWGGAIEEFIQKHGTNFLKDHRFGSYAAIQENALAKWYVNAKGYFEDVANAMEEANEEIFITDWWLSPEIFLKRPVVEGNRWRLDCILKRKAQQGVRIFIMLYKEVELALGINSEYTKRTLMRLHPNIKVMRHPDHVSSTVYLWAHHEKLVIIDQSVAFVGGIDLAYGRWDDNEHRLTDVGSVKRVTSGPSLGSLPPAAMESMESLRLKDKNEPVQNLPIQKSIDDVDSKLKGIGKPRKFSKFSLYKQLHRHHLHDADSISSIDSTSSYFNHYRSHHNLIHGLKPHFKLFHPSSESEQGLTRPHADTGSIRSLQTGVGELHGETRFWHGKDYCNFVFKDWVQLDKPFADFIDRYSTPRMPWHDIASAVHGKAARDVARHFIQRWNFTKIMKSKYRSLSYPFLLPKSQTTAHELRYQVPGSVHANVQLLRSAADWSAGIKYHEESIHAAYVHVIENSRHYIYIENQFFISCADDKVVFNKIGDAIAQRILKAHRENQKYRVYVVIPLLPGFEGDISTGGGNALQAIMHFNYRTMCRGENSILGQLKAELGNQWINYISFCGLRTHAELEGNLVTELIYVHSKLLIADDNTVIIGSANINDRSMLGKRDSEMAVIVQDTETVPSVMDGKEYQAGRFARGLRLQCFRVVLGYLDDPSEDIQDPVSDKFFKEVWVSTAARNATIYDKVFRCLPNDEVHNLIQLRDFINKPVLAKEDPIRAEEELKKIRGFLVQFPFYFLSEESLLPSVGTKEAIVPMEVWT

Calu-1 [1] = assay: Selectivity ratio of IC50 for PLD2 (unknown origin) expressed in HEK293-gfp cells to IC50 for PLD1 (unknown origin) expressed in human Calu1 cells; type: cell-based
In short: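 Both IC50s come from cellular assays. PLD1 was measured in Calu-1 cells and PLD2 in HEK293-gfp PLD2 cells. Each IC50 was determined in triplicate. The value is the PLD2 IC50 divided by the PLD1 IC50.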

D(2) dopamine receptor = D(2) dopamine receptor (Homo sapiens, UniProt P14416); assay: Inhibition of dopamine D2 receptor (unknown origin)
Phospholipase D2 = Phospholipase D2 (Homo sapiens, UniProt O14939); assay: Inhibition of PLD2 (unknown origin) expressed in HEK293-gfp cells by cell-based assay
In short: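 Cellular assay in HEK293-gfp PLD2 cells; each IC50 determined in triplicate.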

Calu-1 [2] = assay: Selectivity ratio of IC50 for PLD1 (unknown origin) expressed in human Calu1 cells to IC50 for PLD2 (unknown origin) expressed in HEK293-gfp cells; type: cell-based

Sequence of Phospholipase D2 (O14939 whole entry): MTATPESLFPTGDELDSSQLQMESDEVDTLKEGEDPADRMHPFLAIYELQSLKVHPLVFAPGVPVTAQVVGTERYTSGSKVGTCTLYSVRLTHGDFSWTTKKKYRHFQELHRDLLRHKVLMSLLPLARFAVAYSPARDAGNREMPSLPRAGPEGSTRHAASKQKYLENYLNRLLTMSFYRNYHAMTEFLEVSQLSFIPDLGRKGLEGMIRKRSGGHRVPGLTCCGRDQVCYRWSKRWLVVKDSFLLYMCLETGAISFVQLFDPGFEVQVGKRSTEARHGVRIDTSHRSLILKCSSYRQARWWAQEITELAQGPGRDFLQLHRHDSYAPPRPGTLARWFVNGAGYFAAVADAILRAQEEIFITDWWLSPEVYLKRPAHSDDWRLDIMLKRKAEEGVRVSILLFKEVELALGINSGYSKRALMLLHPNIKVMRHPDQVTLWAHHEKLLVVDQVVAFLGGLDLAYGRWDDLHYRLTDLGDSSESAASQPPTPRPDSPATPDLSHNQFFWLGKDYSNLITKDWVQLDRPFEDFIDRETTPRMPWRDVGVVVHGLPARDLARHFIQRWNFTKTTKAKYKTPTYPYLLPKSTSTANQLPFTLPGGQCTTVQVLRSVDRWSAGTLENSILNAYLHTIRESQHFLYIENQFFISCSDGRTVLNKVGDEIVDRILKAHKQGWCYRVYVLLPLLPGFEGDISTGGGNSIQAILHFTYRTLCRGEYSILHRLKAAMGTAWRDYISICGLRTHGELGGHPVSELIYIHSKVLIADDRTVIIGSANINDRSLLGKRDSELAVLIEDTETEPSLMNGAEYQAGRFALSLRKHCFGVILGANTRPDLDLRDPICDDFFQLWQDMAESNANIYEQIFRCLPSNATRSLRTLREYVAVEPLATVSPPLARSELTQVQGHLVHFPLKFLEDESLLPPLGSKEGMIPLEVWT
Sequence of D(2) dopamine receptor (P14416 whole entry): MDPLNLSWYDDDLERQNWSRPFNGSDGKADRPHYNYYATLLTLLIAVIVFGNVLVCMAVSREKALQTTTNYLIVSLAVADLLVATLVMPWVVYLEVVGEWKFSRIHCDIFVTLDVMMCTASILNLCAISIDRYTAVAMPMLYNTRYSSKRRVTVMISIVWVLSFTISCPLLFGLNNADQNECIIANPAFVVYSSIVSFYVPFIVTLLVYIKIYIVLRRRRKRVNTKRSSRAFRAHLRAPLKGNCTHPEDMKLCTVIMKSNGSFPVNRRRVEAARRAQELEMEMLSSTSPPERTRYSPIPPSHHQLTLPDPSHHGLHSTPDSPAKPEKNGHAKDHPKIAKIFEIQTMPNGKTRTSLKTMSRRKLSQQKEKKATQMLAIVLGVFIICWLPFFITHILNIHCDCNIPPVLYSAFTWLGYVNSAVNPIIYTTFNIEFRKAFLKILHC

Structure (SMILES)	IC50 (Phospholipase D1) [nM]	Ratio IC50 (Calu-1 [1])	IC50 (D(2) dopamine receptor) [nM]	IC50 (Phospholipase D2) [nM]	Ratio IC50 (Calu-1 [2])
CC1CC(n2c(=O)[nH]c3ccccc32)CCN1CCNC(=O)c1ccc(F)cc1 (stereo not drawn)	636	11.5	–	–	–
O=C(NCCN1CCC(n2c(=O)[nH]c3ccccc32)C(F)C1)c1ccc(F)c(F)c1 (stereo not drawn)	21	4.7	> 10000	–	–
O=C(NCCN1CC2CC(n3c(=O)[nH]c4ccccc43)CC2C1)c1ccc2ccccc2c1 (stereo not drawn)	244	7.3	–	–	–
O=C(NCCN1CC2CC(n3c(=O)[nH]c4ccccc43)CC2C1)c1ccc(F)cc1 (stereo not drawn)	870	4	–	3570	–
O=C(NCCN1CC2CC(n3c(=O)[nH]c4ccccc43)CC2C1)c1ccc(Br)cc1 (stereo not drawn)	468	5.5	–	–	–
O=C(NCCN1CC2CC(n3c(=O)[nH]c4ccccc43)CC2C1)c1cc2cc(F)ccc2[nH]1 (stereo not drawn)	230	5.4	–	1240	–
O=C(NCCN1CC2CC(n3c(=O)[nH]c4ccccc43)CC2C1)c1cc2ccccc2[nH]1 (stereo not drawn)	72	3	–	220	–
O=C(NCCN1CC2CC(n3c(=O)[nH]c4ccccc43)CC2C1)c1ccc(F)c(F)c1 (stereo not drawn)	820	3.9	–	3250	–
CC(CNC(=O)c1ccc2ccccc2c1)N1CCC2(CC1)C(=O)NCN2c1ccccc1 (racemic)	315	–	–	64	5
CC(CNC(=O)c1ccc(F)cc1)N1CCC2(CC1)C(=O)NCN2c1ccccc1 (racemic)	1490	–	–	290	5
CC(CNC(=O)c1ccc(Br)cc1)N1CCC2(CC1)C(=O)NCN2c1ccccc1 (racemic)	230	–	–	120	2
CC(CNC(=O)c1cc2cc(F)ccc2[nH]1)N1CCC2(CC1)C(=O)NCN2c1ccccc1 (racemic)	35	–	–	18	2
CC(CNC(=O)c1cc2ccccc2[nH]1)N1CCC2(CC1)C(=O)NCN2c1ccccc1 (racemic)	21	–	–	6	3
CC(CNC(=O)c1ccc(F)c(F)c1)N1CCC2(CC1)C(=O)NCN2c1ccccc1 (racemic)	1080	–	–	17	63
CC1CC(n2c(=O)[nH]c3ccccc32)CCN1CCNC(=O)[C@@H]1C[C@H]1c1ccccc1 (relative stereo)	115	24	–	–	–
O=C(NCCN1CC2CC(n3c(=O)[nH]c4ccccc43)CC2C1)[C@@H]1C[C@H]1c1ccccc1 (relative stereo)	1080	–	–	115	–

— ChEMBL document CHEMBL3352006, “Further evaluation of novel structural modifications to scaffolds that engender PLD isoform selective inhibition” (Bioorg Med Chem Lett, 2014)
